Consider two compounds from ChEMBL document CHEMBL3045498, “Antifeedant and larvicidal activities of Rhein isolated from the flowers of Cassia fistula L” (2011).

Values after ≈ are worked out from the molar mass of the structure shown.

What all share (type): functional
Assay [1] has as its system Helicoverpa armigera. The experiment in a line: Larvicidal activity against Helicoverpa armigera fed on compound-treated cotton leaf assessed as mortality at 1000 ppm after 96 hr relative to control. The method in brief: (§1)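 Larvae were fed 24 h on leaf discs treated with compound at several concentrations, then kept on untreated fresh leaves. Diet was replaced every 24 h, and larval mortality was scored 96 h after treatment.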

The subject of assay [2] is Spodoptera litura. Nature of the assay: Antifeedant activity against pre-starved fourth instar larva of Spodoptera litura fed on compound-treated castor leaf assessed as antifeedant index at 125 ppm after 24 hr by leaf disc no choice method.
Assay [3] relates to Helicoverpa armigera. The experiment in a line: Larvicidal activity against Helicoverpa armigera fed on compound-treated cotton leaf assessed as mortality at 250 ppm after 96 hr relative to control. In short, it runs like this: as §1
In assay [4] the test system is Spodoptera litura. Nature of the assay: Larvicidal activity against Spodoptera litura fed on compound-treated castor leaf assessed as mortality at 500 ppm after 96 hr relative to control. In short, it runs like this: as §1
The test system of assay [5] is Spodoptera litura. Nature of the assay: Larvicidal activity against Spodoptera litura fed on compound-treated castor leaf assessed as mortality at 125 ppm after 96 hr relative to control. In short, it runs like this:
as §1

The test system of assay [6] is Helicoverpa armigera. Nature of the assay: Larvicidal activity against Helicoverpa armigera fed on compound-treated cotton leaf assessed as mortality at 125 ppm after 96 hr relative to control. In short, it runs like this:
as §1

Assay [7] has as its system Helicoverpa armigera. The experiment in a line: Antifeedant activity against pre-starved fourth-instar larva of Helicoverpa armigera fed on compound-treated cotton leaf assessed as antifeedant index at 1000 ppm after 24 hr by leaf disk no choice method.
Assay [8] has as its system Helicoverpa armigera. The experiment in a line: Larvicidal activity against Helicoverpa armigera fed on compound-treated cotton leaf assessed as mortality after 96 hr relative to control. The method in brief:
as §1

Assay [9] concerns Helicoverpa armigera. Nature of the assay: Antifeedant activity against pre-starved fourth-instar larva of Helicoverpa armigera fed on compound-treated cotton leaf assessed as antifeedant index at 250 ppm after 24 hr by leaf disk no choice method.
The test system of assay [10] is Helicoverpa armigera. The experiment in a line: Larvicidal activity against Helicoverpa armigera fed on compound-treated cotton leaf assessed as mortality at 500 ppm after 96 hr relative to control. The method in brief:
as §1

The subject of assay [11] is Helicoverpa armigera. The experiment in a line: Antifeedant activity against pre-starved fourth-instar larva of Helicoverpa armigera fed on compound-treated cotton leaf assessed as antifeedant index at 125 ppm after 24 hr by leaf disk no choice method.
Assay [12] has as its system Spodoptera litura. Nature of the assay: Antifeedant activity against pre-starved fourth-instar larva of Spodoptera litura fed on compound-treated castor leaf assessed as antifeedant index at 250 ppm after 24 hr by leaf disc no choice method.
In assay [13] the test system is Spodoptera litura. The experiment in a line: Larvicidal activity against Spodoptera litura fed on compound-treated castor leaf assessed as mortality after 96 hr relative to control. The method in brief: as §1
For assay [14], the system named is Spodoptera litura. The experiment in a line: Antifeedant activity against pre-starved fourth-instar larva of Spodoptera litura fed on compound-treated castor leaf assessed as antifeedant index at 500 ppm after 24 hr by leaf disc no choice method.
For assay [15], the system named is Spodoptera litura. Nature of the assay: Larvicidal activity against Spodoptera litura fed on compound-treated castor leaf assessed as mortality at 1000 ppm after 96 hr relative to control. The method in brief: as §1
In assay [16] the test system is Helicoverpa armigera. Nature of the assay: Antifeedant activity against pre-starved fourth-instar larva of Helicoverpa armigera fed on compound-treated cotton leaf assessed as antifeedant index at 500 ppm after 24 hr by leaf disk no choice method.
For assay [17], the system named is Spodoptera litura. Nature of the assay: Antifeedant activity against pre-starved fourth-instar larva of Spodoptera litura fed on compound-treated castor leaf assessed as antifeedant index at 1000 ppm after 24 hr by leaf disc no choice method.
Assay [18] concerns Spodoptera litura. The experiment in a line: Larvicidal activity against Spodoptera litura fed on compound-treated castor leaf assessed as mortality at 250 ppm after 96 hr relative to control. The method in brief:
as §1

What is called mortality is the share of the test organisms that died. The term LC50 denotes the concentration lethal to half of the exposed cells or organisms. As to `C/C=C(\C)C(=O)O[C@H]1C[C@@H](OC(C)=O)[C@@]2(C(=O)OC)CO[C@H]3[C@@H](O)[C@@](C)([C@]45O[C@@]4(C)[C@@H]4C[C@H]5O[C@@H]5OC=C[C@@]54O)[C@H]4[C@]1(CO[C@]4(O)C(=O)OC)[C@@H]32` [AZADIRACHTIN A], the mortality at 1000 ppm in the assay with Helicoverpa armigera [1] and in the assay with Spodoptera litura [15] was 100% in each case. In addition, the AFI in the assay with Spodoptera litura [2] is given as 60.12%; in the assay on Helicoverpa armigera [7], 86.47%; with Helicoverpa armigera [9], 64.13%; in the assay on Helicoverpa armigera [11], 53.5%; with Spodoptera litura [12], 70.08%; with Spodoptera litura [14], 78.66%. Besides, the AFI in the assay on Helicoverpa armigera [16] was 75.88%; in the assay on Spodoptera litura [17], 88.02%. The mortality at 250 ppm in the assay with Helicoverpa armigera [3] came to 61.2%; in the assay on Spodoptera litura [18], 73.8%. The mortality at 500 ppm in the assay on Spodoptera litura [4] came out at 100%; in the assay on Helicoverpa armigera [10] it was 95%. Moreover, the results for the mortality at 125 ppm in the assay on Spodoptera litura [5] and in the assay on Helicoverpa armigera [6] were 52.5% and 38.8%, respectively. Moreover, the values for the LC50 with Helicoverpa armigera [8] and with Spodoptera litura [13] were 186 µg/mL (≈ 258 µM) and 128 µg/mL (≈ 177 µM), respectively.
Regarding `O=C(O)c1cc(O)c2c(c1)C(=O)c1cccc(O)c1C2=O` [RHEIN], the mortality at 1000 ppm in the assay with Helicoverpa armigera [1] turned out to be 67.5%; in the assay on Spodoptera litura [15], 36.2%. The AFI stood at 27.28% in the assay with Spodoptera litura [2]; 76.13% in the assay with Helicoverpa armigera [7]; 55.06% in the assay on Helicoverpa armigera [9]; 47.82% in the assay on Helicoverpa armigera [11]; 33.05% with Spodoptera litura [12]; 40.85% with Spodoptera litura [14]. Further, the AFI with Helicoverpa armigera [16] is given as 59.98%; in the assay with Spodoptera litura [17], 56.79%. Besides, the figures for the mortality at 250 ppm with Helicoverpa armigera [3] and in the assay on Spodoptera litura [18] were 32.5% and 15%, respectively. The mortality at 500 ppm with Spodoptera litura [4] came to 21.2%; in the assay on Helicoverpa armigera [10], 50%. Moreover, the figures for the mortality at 125 ppm in the assay on Spodoptera litura [5] and with Helicoverpa armigera [6] were 0% and 22.5%, respectively. Moreover, the LC50 amounted to 606 µg/mL (≈ 2130 µM) in the assay with Helicoverpa armigera [8] and 1190 µg/mL (≈ 4200 µM) in the assay on Spodoptera litura [13].
